Our source for the zone of inhibition, MIC and Ratio values is ChEMBL document CHEMBL1932971, “Synthesis of uriedo and thiouriedo derivatives of peptide conjugated heterocycles - A new class of promising antimicrobials” (2012).

Structures are written as SMILES. In brackets after ≈: the same amount, converted by molar mass. Numbered stars: 1 amine (or outer) side, 2 acyl side, 3 side chain; on linkers, the order of the positions; unused ones are H or OH. Peptide text beside a SMILES is read from it. * marks the point of attachment. Piperazinyl(4-(2,3-Cl2Ph)) = Clc1cccc(N2CCN(*)CC2)c1Cl; Thiocarbamoyl(N-4-ClPh) = S=C(Nc1ccc(Cl)cc1)*; Thiocarbamoyl(4-MeOPh) = COc1ccc(NC(=S)*)cc1; X1 = Fc1ccc2c(C3CCN(*)CC3)noc2c1; NH(2-F-phenyl) = Fc1ccccc1N*; CO = O=C([*:1])[*:2]; OcHex = C1CCC(O*)CC1

Holding throughout (type): functional
One assay deals with Escherichia coli. The assay can be described thus: Antibacterial activity against Escherichia coli at 30 ug/ml after 24 hrs by agar well diffusion method. The following applies: read-out: DIZ. The method in brief:
(§1)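 Agar well diffusion. Inocula were grown in nutrient broth at 37 °C for 24 h, then subcultured in nutrient broth at room temperature. Compounds were made as a 1 mg/mL DMSO stock and diluted to 30 µg/mL final. Nutrient agar plates were spread-inoculated and 6 mm wells each got 0.1 mL. Controls were amoxicillin (reference) and DMSO (negative). Incubation was 24 h at 37 °C. Inhibition zone was measured in mm as the mean of three determinations.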

Another assay relates to Xanthomonas oryzae. The experiment in a line: Antibacterial activity against Xanthomonas oryzae at 30 ug/ml after 24 hrs by agar well diffusion method. The settings on record: read-out: DIZ.
The test system of another assay is Klebsiella pneumoniae. The experiment in a line: Antibacterial activity against Klebsiella pneumoniae at 30 ug/ml after 24 hrs by agar well diffusion method. The settings on record: read-out: DIZ. In a few lines:
as §1

The next assay relates to Staphylococcus aureus. The experiment in a line: Antibacterial activity against coagulase-positive Staphylococcus aureus at 30 ug/ml after 24 hrs by agar well diffusion method. The settings on record: read-out: DIZ. In a few lines: as §1
For assay [1], the system named is Aspergillus niger. The experiment in a line: Antifungal activity against Aspergillus niger at 30 ug/ml after 72 hrs by agar well diffusion method. The settings on record: read-out: DIZ. In a few lines: (§2)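 Fungal well diffusion. Inocula were subcultured in nutrient broth for one day, then spread on solidified medium. Compounds were made as a 1 mg/mL DMSO stock and diluted to 30 µg/mL final. Each 6 mm well got 0.1 mL. Controls were bavistin (reference) and DMSO (negative). Plates stood for 3 days at room temperature. Inhibition zone was measured in mm as the mean of three determinations.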

For assay [2], the system named is Aspergillus flavus. The experiment in a line: Antifungal activity against Aspergillus flavus at 30 ug/ml after 72 hrs by agar well diffusion method. The settings on record: read-out: DIZ. In a few lines:
as §2

In assay [3] the test system is Fusarium oxysporum. The experiment in a line: Antifungal activity against Fusarium oxysporum at 30 ug/ml after 72 hrs by agar well diffusion method. The settings on record: read-out: DIZ. In a few lines: as §2
Assay [4] relates to Aspergillus niger. The experiment in a line: Antifungal activity against Aspergillus niger after 72 hrs by microdilution method.
Assay [5] concerns Aspergillus flavus. The assay can be described thus: Antifungal activity against Aspergillus flavus after 72 hrs by microdilution method.
Assay [6] deals with Fusarium oxysporum. The experiment in a line: Antifungal activity against Fusarium oxysporum after 72 hrs by microdilution method.
In assay [7] the test system is Aspergillus niger. The assay can be described thus: Ratio of bavistin MIC to compound MIC for Aspergillus niger after 72 hrs by microdilution method.
Assay [8] relates to Aspergillus flavus. The assay can be described thus: Ratio of bavistin MIC to compound MIC for Aspergillus flavus after 72 hrs by microdilution method.
Assay [9] deals with Fusarium oxysporum. The assay can be described thus: Ratio of bavistin MIC to compound MIC for Fusarium oxysporum after 72 hrs by microdilution method.

On to `CC(C)[C@H](NC(=O)CNC(=O)[C@@H]1CCCN1C(=O)[C@H](Cc1ccccc1)NC(=O)CNC(=O)[C@H](CCC(=O)OC1CCCCC1)NC(=O)CNC(=S)Nc1ccc(Cl)cc1)C(=O)NCC(=O)N[C@H](C(=O)N1CCC[C@H]1C(=O)NCC(=O)N[C@H](C(=O)NCC(=O)N[C@@H](Cc1ccccc1)C(=O)N1CCC[C@H]1C(=O)NCC(=O)N[C@@H](Cc1ccccc1)C(=O)NCC(=O)N[C@@H](Cc1ccccc1)C(=O)N1CCC[C@H]1C(=O)NCC(=O)N[C@H](C(=O)NCC(=O)N[C@H](C(=O)N1CCC[C@H]1C(=O)NCC(=O)N[C@H](C(=O)NCC(=O)N[C@@H](Cc1ccccc1)C(=O)N1CCC[C@H]1C(=O)N1CCN(c2cccc(Cl)c2Cl)CC1)C(C)C)C(C)C)C(C)C)C(C)C)C(C)C` ({Thiocarbamoyl(N-4-ClPh)}-GE(OcHex)GFPGVGVPGVGFPGFGFPGVGVPGVGFP-{Piperazinyl(4-(2,3-Cl2Ph))}), for which the zone of inhibition at 30 µg/mL in the assay with Escherichia coli stood at 19 mm; with Xanthomonas oryzae, 16 mm; with Klebsiella pneumoniae, 18 mm; with Staphylococcus aureus, 16 mm; with Aspergillus niger [1], 44 mm; in the assay on Aspergillus flavus [2], 39 mm. In addition, the zone of inhibition at 30 µg/mL in the assay on Fusarium oxysporum [3] amounted to 40 mm. For the same compound, the minimal inhibitory concentration (MIC) is 2.5 µg/mL (≈ 0.779 µM) against Aspergillus niger [4], 2.5 µg/mL (≈ 0.779 µM) in the assay on Aspergillus flavus [5] and 3 µg/mL (≈ 0.935 µM) against Fusarium oxysporum [6]. The Ratio in the assay on Aspergillus niger [7], in the assay on Aspergillus flavus [8] and in the assay on Fusarium oxysporum [9] was 10 in each case.
Regarding `CC(C)[C@H](NC(=O)CNC(=O)[C@@H]1CCCN1C(=O)[C@H](Cc1ccccc1)NC(=O)CNC(=O)[C@H](CCC(=O)OC1CCCCC1)NC(=O)CNC(=O)Nc1ccccc1F)C(=O)NCC(=O)N[C@H](C(=O)N1CCC[C@H]1C(=O)NCC(=O)N[C@H](C(=O)NCC(=O)N[C@@H](Cc1ccccc1)C(=O)N1CCC[C@H]1C(=O)NCC(=O)N[C@@H](Cc1ccccc1)C(=O)NCC(=O)N[C@@H](Cc1ccccc1)C(=O)N1CCC[C@H]1C(=O)NCC(=O)N[C@H](C(=O)NCC(=O)N[C@H](C(=O)N1CCC[C@H]1C(=O)NCC(=O)N[C@H](C(=O)NCC(=O)N[C@@H](Cc1ccccc1)C(=O)N1CCC[C@H]1C(=O)N1CCN(c2cccc(Cl)c2Cl)CC1)C(C)C)C(C)C)C(C)C)C(C)C)C(C)C` ({NH(2-F-phenyl)-CO}-GE(OcHex)GFPGVGVPGVGFPGFGFPGVGVPGVGFP-{Piperazinyl(4-(2,3-Cl2Ph))}), the zone of inhibition at 30 µg/mL with Escherichia coli worked out at 22 mm; in the assay on Xanthomonas oryzae it was 19 mm; with Klebsiella pneumoniae it was 21 mm; with Staphylococcus aureus, 20 mm; in the assay with Aspergillus niger [1] it was 48 mm; in the assay with Aspergillus flavus [2] it was 42 mm. Besides, the zone of inhibition at 30 µg/mL with Fusarium oxysporum [3] stood at 43 mm. In addition, the values for the minimum inhibitory concentration (MIC) against Aspergillus niger [4], with Aspergillus flavus [5] and against Fusarium oxysporum [6] were 2 µg/mL (≈ 0.629 µM), 1.75 µg/mL (≈ 0.551 µM) and 2 µg/mL (≈ 0.629 µM), respectively. The Ratio with Aspergillus niger [7], in the assay on Aspergillus flavus [8] and with Fusarium oxysporum [9] was 10 each time.
Regarding `COc1ccc(NC(=S)NCC(=O)N[C@@H](CCC(=O)OC2CCCCC2)C(=O)NCC(=O)N[C@@H](Cc2ccccc2)C(=O)N2CCC[C@H]2C(=O)NCC(=O)N[C@H](C(=O)NCC(=O)N[C@H](C(=O)N2CCC[C@H]2C(=O)NCC(=O)N[C@H](C(=O)NCC(=O)N[C@H](C(=O)N2CCC[C@H]2C(=O)NCC(=O)N[C@H](C(=O)NCC(=O)N[C@H](C(=O)N2CCC[C@H]2C(=O)NCC(=O)N[C@@H](Cc2ccccc2)C(=O)NCC(=O)N[C@@H](Cc2ccccc2)C(=O)N2CCC[C@H]2C(=O)NCC(=O)N[C@@H](Cc2ccccc2)C(=O)NCC(=O)N[C@@H](Cc2ccccc2)C(=O)N2CCC[C@H]2C(=O)N2CCC(c3noc4cc(F)ccc34)CC2)C(C)C)C(C)C)C(C)C)C(C)C)C(C)C)C(C)C)cc1` ({Thiocarbamoyl(4-MeOPh)}-GE(OcHex)GFPGVGVPGVGVPGVGVPGFGFPGFGFP-X1), the zone of inhibition at 30 µg/mL with Escherichia coli stood at 17 mm; with Xanthomonas oryzae it was 14 mm; in the assay with Klebsiella pneumoniae it was 16 mm; with Staphylococcus aureus, 15 mm; with Aspergillus niger [1] it was 43 mm; in the assay on Aspergillus flavus [2], 38 mm. In addition, the zone of inhibition at 30 µg/mL with Fusarium oxysporum [3] came out at 39 mm. The MIC against Aspergillus niger [4], in the assay with Aspergillus flavus [5] and in the assay on Fusarium oxysporum [6] was 2 µg/mL (≈ 0.626 µM) in each case. Besides, the Ratio in the assay with Aspergillus niger [7], with Aspergillus flavus [8] and in the assay on Fusarium oxysporum [9] was 10 throughout.
With `COc1ccc(NC(=S)NCC(=O)N[C@@H](CCC(=O)OC2CCCCC2)C(=O)NCC(=O)N[C@@H](Cc2ccccc2)C(=O)N2CCC[C@H]2C(=O)NCC(=O)N[C@H](C(=O)NCC(=O)N[C@H](C(=O)N2CCC[C@H]2C(=O)NCC(=O)N[C@H](C(=O)NCC(=O)N[C@@H](Cc2ccccc2)C(=O)N2CCC[C@H]2C(=O)NCC(=O)N[C@@H](Cc2ccccc2)C(=O)NCC(=O)N[C@@H](Cc2ccccc2)C(=O)N2CCC[C@H]2C(=O)NCC(=O)N[C@H](C(=O)NCC(=O)N[C@H](C(=O)N2CCC[C@H]2C(=O)NCC(=O)N[C@H](C(=O)NCC(=O)N[C@@H](Cc2ccccc2)C(=O)N2CCC[C@H]2C(=O)N2CCN(c3cccc(Cl)c3Cl)CC2)C(C)C)C(C)C)C(C)C)C(C)C)C(C)C)C(C)C)cc1` ({Thiocarbamoyl(4-MeOPh)}-GE(OcHex)GFPGVGVPGVGFPGFGFPGVGVPGVGFP-{Piperazinyl(4-(2,3-Cl2Ph))}), the zone of inhibition at 30 µg/mL in the assay with Escherichia coli was 15 mm; in the assay with Xanthomonas oryzae it was 13 mm; in the assay on Klebsiella pneumoniae it was 15 mm; in the assay with Staphylococcus aureus, 14 mm; in the assay with Aspergillus niger [1] it was 42 mm; with Aspergillus flavus [2] it was 37 mm. Further, the zone of inhibition at 30 µg/mL in the assay on Fusarium oxysporum [3] came out at 38 mm. Further, the MIC was 2.75 µg/mL (≈ 0.858 µM) in the assay with Aspergillus niger [4], 2.75 µg/mL (≈ 0.858 µM) against Aspergillus flavus [5] and 3.25 µg/mL (≈ 1.01 µM) with Fusarium oxysporum [6]. Also, the Ratio in the assay on Aspergillus niger [7], with Aspergillus flavus [8] and with Fusarium oxysporum [9] was 10 throughout.
Turning to `CC(C)[C@H](NC(=O)CNC(=O)[C@@H]1CCCN1C(=O)[C@H](Cc1ccccc1)NC(=O)CNC(=O)[C@H](CCC(=O)OC1CCCCC1)NC(=O)CNC(=S)Nc1ccc(Cl)cc1)C(=O)NCC(=O)N[C@H](C(=O)N1CCC[C@H]1C(=O)NCC(=O)N[C@H](C(=O)NCC(=O)N[C@H](C(=O)N1CCC[C@H]1C(=O)NCC(=O)N[C@H](C(=O)NCC(=O)N[C@H](C(=O)N1CCC[C@H]1C(=O)NCC(=O)N[C@@H](Cc1ccccc1)C(=O)NCC(=O)N[C@@H](Cc1ccccc1)C(=O)N1CCC[C@H]1C(=O)NCC(=O)N[C@@H](Cc1ccccc1)C(=O)NCC(=O)N[C@@H](Cc1ccccc1)C(=O)N1CCC[C@H]1C(=O)N1CCC(c2noc3cc(F)ccc23)CC1)C(C)C)C(C)C)C(C)C)C(C)C)C(C)C` ({Thiocarbamoyl(N-4-ClPh)}-GE(OcHex)GFPGVGVPGVGVPGVGVPGFGFPGFGFP-X1), the zone of inhibition at 30 µg/mL in the assay with Escherichia coli was 21 mm; in the assay on Xanthomonas oryzae it was 17 mm; in the assay on Klebsiella pneumoniae, 19 mm; with Staphylococcus aureus, 17 mm; in the assay on Aspergillus niger [1], 45 mm; in the assay with Aspergillus flavus [2] it was 40 mm. Further, the zone of inhibition at 30 µg/mL in the assay with Fusarium oxysporum [3] was found to be 41 mm. For the same compound, the values for the MIC in the assay with Aspergillus niger [4], against Aspergillus flavus [5] and against Fusarium oxysporum [6] were 1.75 µg/mL (≈ 0.547 µM), 1.75 µg/mL (≈ 0.547 µM) and 2.5 µg/mL (≈ 0.781 µM), respectively. Moreover, the Ratio with Aspergillus niger [7], with Aspergillus flavus [8] and in the assay on Fusarium oxysporum [9] was 10 throughout.
